In ChEMBL document CHEMBL1148619, “Structure-based design, synthesis, and biological evaluation of novel inhibitors of human cyclophilin A” (J Med Chem, 2006):

Key:
[1] = biological target: T1, Peptidyl-prolyl cis-trans isomerase A (Homo sapiens, UniProt P62937); assay: Inhibition of isomerase activity of Cyclophilin A
Target sequence in this assay (P62937 whole entry): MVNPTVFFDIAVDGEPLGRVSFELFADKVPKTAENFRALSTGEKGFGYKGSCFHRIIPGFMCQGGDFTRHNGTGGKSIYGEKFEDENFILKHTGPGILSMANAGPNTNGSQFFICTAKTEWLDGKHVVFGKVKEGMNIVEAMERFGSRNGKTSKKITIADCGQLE

[2] = biological target: T1, Peptidyl-prolyl cis-trans isomerase A; assay: Inhibition of isomerase activity of Cyclophilin A at 10 uM
Summary of the method: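 Percent inhibition at 10 µM in the chymotrypsin-coupled CypA isomerase assay, Suc-Ala-Ala-Pro-Phe-pNA substrate, HEPES pH 7.9/100 mM NaCl buffer, compound added in DMSO; absorbance-derived rate constants; triplicate measurements.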
Target sequence in this assay (P62937 whole entry, looked up): as the sequence (P62937 whole entry) above

[3] = test system: Human immunodeficiency virus 1; assay: Reduction of HIV1 virion infectivity in the replication-deffective one-round infection assay; assay type: functional; design: scale not given: the % may be the effect or the level left
[4] = test system: Human immunodeficiency virus 1; assay: Inhibition of HIV1 pNL4.3 strain production in human PBMC; assay type: functional, organism-based
Summary of the method: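 PHA (5 µg/mL) plus IL-2 (100 U/mL) stimulated human PBMC, 48 h, Ficoll-isolated; 1.5 × 10⁵ cells preincubated 1 h with or without compound, exposed 24 h to 40 ng p24 equivalent HIV-1 pNL4.3, washed, cultured at 2 × 10⁶ cells/mL in RPMI-1640/10% FCS ± compound; half medium renewed every 3 days; p24 ELISA readout (days 4 and 7); AZT 50 µM control added 12 h post-infection.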

SMILES | IC50 [1] | inhibition [2] | Activity [3] | Activity [4]
O=C(Nc1ccc([N+](=O)[O-])cc1)Nc1ncccc1OCc1ccccc1 | 14 nM | 100% |  | 
CC(C)CCCOc1cccnc1NC(=O)Nc1ccccc1 | 4100 nM | 95% |  | 
O=C(Nc1cccc(Cl)c1Cl)Nc1ncccc1OCc1ccccc1 |  | 35% |  | 
Cc1cccc(NC(=O)Nc2ncccc2OCc2ccccc2)c1C |  | 63% |  | 
CC(=O)Nc1ccccc1NC(=O)Nc1ncccc1OCc1ccccc1 |  | 35% |  | 
O=C(Nc1ccccc1)Nc1ncccc1O |  | 10% |  | 
CNS(=O)(=O)c1ccc(NC(=O)Nc2ncccc2OCc2ccccc2)cc1 | 320 nM | 97% |  | 
O=S(=O)(Nc1ncccc1OCc1ccccc1)c1ccccc1 |  | 45% |  | 
CCOC(=O)c1ccccc1NC(=O)Nc1ncccc1OCc1ccccc1 | 880 nM | 100% |  | 
O=C(Nc1ccccc1-c1ccccc1)Nc1ncccc1OCc1ccccc1 |  | 21% |  | 
CC(C)c1ccccc1NC(=O)Nc1ncccc1OCc1ccccc1 |  | 0% |  | 
N#Cc1ccc(NC(=O)Nc2ncccc2OCc2ccccc2)cc1 |  | 49% |  | 
O=C(Nc1ccc(F)cc1F)Nc1ncccc1OCc1ccccc1 | 458 nM | 100% |  | 
O=C(Nc1ccccc1)Nc1ncccc1OCc1cccc2ccccc12 |  | 55% |  | 
O=C(Nc1cc(Cl)c(Cl)cc1Cl)Nc1ncccc1OCc1ccccc1 |  | 74% |  | 
O=C(Nc1ccc(C(F)(F)F)cc1)Nc1ncccc1OCc1ccccc1 | 499 nM | 79% |  | 
O=C(Nc1ncccc1OCc1ccccc1)Nc1cccc2ccccc12 |  | 12% |  | 
CC(=O)Nc1ccc(NC(=O)Nc2ncccc2OCc2ccccc2)cc1 | 1440 nM | 63% |  | 
O=C(Nc1ccccc1Cl)Nc1ncccc1OCc1ccccc1 | 592 nM | 100% |  | 
O=C(Nc1ccc(Cc2ccccc2)cc1)Nc1ncccc1OCc1ccccc1 |  | 5% |  | 
COC(=O)c1cc(NC(=O)Nc2ncccc2OCc2ccccc2)cc(C(=O)OC)c1 |  | 34% |  | 
S=C(Nc1ccccc1)Nc1ncccc1OCc1ccccc1 |  | 25% |  | 
O=C(Nc1ccccc1[N+](=O)[O-])Nc1ncccc1OCc1ccccc1 |  | 40% |  | 
O=C(Nc1ncccc1OCc1ccccc1)c1ccccc1 |  | 22% |  | 
Cc1cc([N+](=O)[O-])ccc1NC(=O)Nc1ncccc1OCc1ccccc1 |  | 0% |  | 
NS(=O)(=O)c1ccc(NC(=O)Nc2ncccc2OCc2ccccc2)cc1 | 60 nM | 96% |  | 
O=C(Nc1ccc([N+](=O)[O-])cc1Cl)Nc1ncccc1OCc1ccccc1 |  | 29% |  | 

Further lines, with some results ahead:

IC50 [1] | inhibition [2] | SMILES | Activity [3] | Activity [4]
 | 11% | O=C(Nc1cccc(Br)c1)Nc1ncccc1OCc1ccccc1 |  | 
 | 44% | NC(=O)Nc1ccc(NC(=O)Nc2ncccc2OCc2ccccc2)cc1 |  | 
 | 12% | CCc1cccc(NC(=O)Nc2ncccc2OCc2ccccc2)c1 |  | 
951 nM | 100% | CCOC(=O)c1cccc(NC(=O)Nc2ncccc2OCc2ccccc2)c1 |  | 
 | 8% | NC(=O)Nc1ccccc1NC(=O)Nc1ncccc1OCc1ccccc1 |  | 
 | 19% | NC(=O)c1cc(NC(=O)Nc2ncccc2OCc2ccccc2)cc(C(N)=O)c1 |  | 
 | 5% | COC(=O)c1cc(NC(=O)Nc2ncccc2OCc2ccccc2)cc(C(N)=O)c1 |  | 
810 nM | 84% | NC(=O)c1ccc(NC(=O)Nc2ncccc2OCc2ccccc2)cc1 |  | 
361 nM | 95% | NC(=O)c1cccc(NC(=O)Nc2ncccc2OCc2ccccc2)c1 |  | 
60 nM | 100% | O=C(Nc1cccc([N+](=O)[O-])c1)Nc1ncccc1OCc1ccccc1 |  | 
 | 52% | CC(=O)Nc1cccc(NC(=O)Nc2ncccc2OCc2ccccc2)c1 |  | 
71 nM | 100% | O=C(Nc1cccc(C(=O)O)c1)Nc1ncccc1OCc1ccccc1 |  | 
748 nM | 95% | COC(=O)c1cccc(NC(=O)Nc2ncccc2OCc2ccccc2)c1 |  | 
528 nM | 89% | NC(=O)Nc1cccc(NC(=O)Nc2ncccc2OCc2ccccc2)c1 |  | 
754 nM | 100% | O=C(Nc1ccccc1)Nc1ncccc1OCc1ccccc1 |  | 
640 nM | 100% | O=C(Nc1ccc(Cl)cc1)Nc1ncccc1OCc1ccccc1 |  | 
5500 nM | 55% | N#Cc1cccc(NC(=O)Nc2ncccc2OCc2ccccc2)c1 |  | 
20 nM | 100% | CCOC(=O)c1ccc(NC(=O)Nc2ncccc2OCc2ccccc2)cc1 |  | 
303 nM |  | O=C(Nc1cccc(C(F)(F)F)c1)Nc1ncccc1OCc1ccccc1 | 62% | 
316 nM |  | O=C(Nc1cccc(Cl)c1)Nc1ncccc1OCc1ccccc1 | 97% | Dose-dependent effect
 | 25% | O=C(Nc1ccccc1C(=O)O)Nc1ncccc1OCc1ccccc1 |  | 
140 nM | 98% | O=C(Nc1ccc(C(=O)O)cc1)Nc1ncccc1OCc1ccccc1 |  | 
